Series [1] in a line: Cmax in BALB/c mouse plasma at 100 mg/kg administered via oral gavage after 0.25 to 24 hrs by LC-MS analysis. It counts as ADME, organism-based. More on the design: dose 100 mg/kg, route oral. Put shortly:
(§1)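 Female BALB/c mice (20 g), single oral gavage dose of 100 mg/kg. Cardiac blood and lungs taken at 0, 0.25, 0.5, 1, 2, 4, 8 and 24 h (n = 3 per time point). Plasma separated by centrifugation; lungs bead-beaten in water and supernatant recovered. Drug quantified by LC-MS/MS against an indole-2-carboxamide internal standard. Parameters derived by noncompartmental analysis.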

Series [2] in a line: Mutagenicity in Salmonella typhimurium TA98 assessed as increase in ratio of revertant colonies at 500 microg/plate in presence of S9 liver fraction relative to control. The format is toxicity, subcellular. Conditions: salmonella enterica subsp. enterica serovar typhimurium. Put shortly: (§2)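 Bacterial reverse mutation test in S. typhimurium TA98 with S9 liver fraction, at 500 and 5000 μg/plate. Revertant colony count expressed as a ratio to the DMSO solvent control; 2-aminoanthracene as positive control.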

The nature of series [3]: AUClast in BALB/c mouse plasma at 100 mg/kg administered via oral gavage after 0.25 to 24 hrs by LC-MS analysis. The format is ADME, organism-based. The arrangement: dose 100 mg/kg, time 0.25-24 hr, route oral. In short, it runs like this: as §1
The nature of series [4]: AUClast in BALB/c mouse lung at 100 mg/kg administered via oral gavage after 0.25 to 24 hrs by LC-MS analysis. The format is ADME, organism-based. Conditions: in vivo. In short, it runs like this: as §1
For series [5], the target named is T1, Aryl hydrocarbon receptor (Homo sapiens, UniProt P35869).
T1 sequence (P35869 whole entry): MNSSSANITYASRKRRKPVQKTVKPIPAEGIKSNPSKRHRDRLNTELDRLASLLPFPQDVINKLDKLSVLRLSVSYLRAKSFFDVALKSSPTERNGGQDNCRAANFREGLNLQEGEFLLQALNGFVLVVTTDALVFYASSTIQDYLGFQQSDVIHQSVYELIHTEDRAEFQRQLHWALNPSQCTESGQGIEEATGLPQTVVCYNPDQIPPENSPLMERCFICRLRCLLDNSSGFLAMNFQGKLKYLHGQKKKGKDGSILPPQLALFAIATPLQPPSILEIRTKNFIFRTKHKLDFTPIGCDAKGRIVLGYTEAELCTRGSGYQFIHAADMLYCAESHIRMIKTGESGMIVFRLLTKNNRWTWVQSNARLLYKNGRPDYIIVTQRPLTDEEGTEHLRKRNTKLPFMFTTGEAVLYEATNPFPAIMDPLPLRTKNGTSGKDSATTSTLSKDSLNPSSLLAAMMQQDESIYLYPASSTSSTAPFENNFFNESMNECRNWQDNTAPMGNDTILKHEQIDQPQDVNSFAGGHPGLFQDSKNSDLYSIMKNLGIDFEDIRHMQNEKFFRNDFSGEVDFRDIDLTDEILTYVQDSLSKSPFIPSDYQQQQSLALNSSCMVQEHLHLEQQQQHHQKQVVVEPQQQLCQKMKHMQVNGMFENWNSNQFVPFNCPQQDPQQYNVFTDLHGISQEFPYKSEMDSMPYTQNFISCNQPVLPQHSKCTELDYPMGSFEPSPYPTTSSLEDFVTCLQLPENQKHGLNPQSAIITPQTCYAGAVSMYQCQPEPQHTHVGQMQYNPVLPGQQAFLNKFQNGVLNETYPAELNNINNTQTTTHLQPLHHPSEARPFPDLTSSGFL
The series can be described thus: Transactivation of AhR (unknown origin) assessed as upregulation of CYP1A2 at 0.1 to 1 microg/ml. It counts as ADME. Put shortly:
(§3)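 Nuclear receptor reporter-gene induction assay, with reporters coupled to PXR, CAR or AhR. Compound was tested at 0.1–1, 3 and 8 μg/mL. Positive controls were rifampin for PXR, CITCO for CAR and 3-methylcholanthrene for AhR.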

Series [6] has as its system Mycobacterium tuberculosis. The series can be described thus: Antimycobacterial activity against Mycobacterium tuberculosis H37Rv infected in BALB/c mouse model assessed as reduction in CFU counts in lung at 100 mg/kg administered daily via oral gavage for 5 days per week measured after 28 days post dosage relative to control. It counts as functional. In short, it runs like this:
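Female BALB/c mice, 4-6 weeks old, aerosol-infected with H37Rv (about 10^3 CFU); five mice taken on day 1 for lung implantation CFU. From day 1, 12.5, 25, 50 or 100 mg/kg in 0.5% carboxymethylcellulose by daily oral gavage, 5 days/week. Ethambutol 100 mg/kg as positive control, untreated infected mice as negative, 5 mice per group. Lung homogenates plated on 7H11 selective agar on days 14 and 28.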

Series [7] deals with T2, Nuclear receptor subfamily 1 group I member 2 (Homo sapiens, UniProt O75469).
T2 sequence (O75469 whole entry): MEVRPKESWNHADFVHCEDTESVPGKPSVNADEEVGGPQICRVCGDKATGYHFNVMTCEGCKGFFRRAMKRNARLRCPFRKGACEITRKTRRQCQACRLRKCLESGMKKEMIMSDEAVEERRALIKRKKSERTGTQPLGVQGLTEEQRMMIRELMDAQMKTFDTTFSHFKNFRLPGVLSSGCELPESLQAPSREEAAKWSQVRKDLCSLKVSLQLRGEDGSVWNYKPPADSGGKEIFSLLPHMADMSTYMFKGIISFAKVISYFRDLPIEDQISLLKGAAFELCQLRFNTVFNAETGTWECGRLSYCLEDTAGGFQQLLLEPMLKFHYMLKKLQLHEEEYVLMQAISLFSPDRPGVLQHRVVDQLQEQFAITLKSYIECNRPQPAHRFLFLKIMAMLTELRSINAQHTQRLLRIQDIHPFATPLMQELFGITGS
The series can be described thus: Transactivation of PXR (unknown origin) assessed as upregulation of CYP3A4 at 3 to 8 microg/ml. It counts as ADME. Put shortly:
as §3

For series [8], the system named is Mycobacterium tuberculosis. The series can be described thus: Antimycobacterial activity against Mycobacterium tuberculosis H37Rv grown on serum isolated from 100 mg/kg, po treated BALB/c mouse for 30 to 120 mins assessed as reduction in bacterial growth followed by bacterial addition incubated for 7 days by alamar blue reagent based serum inhibition titration assay. The format is functional, organism-based. In short, it runs like this: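 Six-week-old female BALB/c mice (20 g) given one oral dose as suspension in 0.5% CMC in water; isoniazid 10 mg/kg as positive control, vehicle as negative. Serum collected at 30, 60 and 120 min, pooled from three mice per time point, 2-fold serially diluted. 10^4 CFU H37Rv added per well, 7 days at 37 °C. alamarBlue added for 16−18 h, fluorescence read at Ex544/Em590 and plotted against serum titration.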

A short description of series [9]: Mutagenicity in Salmonella typhimurium TA98 assessed as increase in ratio of revertant colonies at 5000 microg/plate in presence of S9 liver fraction relative to control. The format is toxicity, subcellular. Conditions: salmonella enterica subsp. enterica serovar typhimurium. Put shortly:
as §2

The nature of series [10]: Mean residence time (last) in BALB/c mouse plasma at 100 mg/kg administered via oral gavage by LC-MS analysis. The format is ADME, organism-based. In short, it runs like this:
as §1

Series [11] in a line: Tmax in BALB/c mouse plasma at 100 mg/kg administered via oral gavage after 0.25 to 24 hrs by LC-MS analysis. The format is ADME, organism-based. In short, it runs like this: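 Female BALB/c mice (20 g) got a single 100 mg/kg oral gavage dose. Three animals were sacrificed per time point at 0, 0.25, 0.5, 1, 2, 4, 8 and 24 h. Cardiac blood was spun at 12 000g, 4 °C for plasma. Lungs were bead-beaten in water and the supernatant taken. Both matrices were quantified by LC-MS/MS with an indole-2-carboxamide internal standard. Parameters came from noncompartmental analysis.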

For the next series, the target named is Cytochrome P450 2D6 (Homo sapiens, UniProt P10635). As to the kind of experiment: Inhibition of CYP2D6 (unknown origin). The format is ADME.

Activity calls are given as the source filed them. The calls are words filed in the database; no cut-off is given here.

Sequence of Cytochrome P450 2D6 (P10635 whole entry): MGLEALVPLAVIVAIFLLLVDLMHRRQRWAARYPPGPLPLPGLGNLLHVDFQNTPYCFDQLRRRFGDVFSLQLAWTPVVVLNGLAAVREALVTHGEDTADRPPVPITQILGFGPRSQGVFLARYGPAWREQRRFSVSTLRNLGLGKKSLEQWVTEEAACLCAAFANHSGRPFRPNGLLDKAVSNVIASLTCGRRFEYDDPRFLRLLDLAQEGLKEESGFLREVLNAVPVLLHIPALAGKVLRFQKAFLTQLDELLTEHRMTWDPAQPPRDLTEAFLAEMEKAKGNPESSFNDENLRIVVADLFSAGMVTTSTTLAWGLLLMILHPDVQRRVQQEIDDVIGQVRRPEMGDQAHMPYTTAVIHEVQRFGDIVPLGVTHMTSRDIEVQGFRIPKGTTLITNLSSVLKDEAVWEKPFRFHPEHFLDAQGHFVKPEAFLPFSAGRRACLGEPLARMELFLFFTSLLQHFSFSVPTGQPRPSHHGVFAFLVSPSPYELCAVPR

As for `C[C@@H]1[C@H]2C[C@@H](C[C@H]1NC(=O)c1cc3c(F)cc(F)cc3[nH]1)C2(C)C`, in series [1], the Cmax was determined as 1710 ng/mL. Moreover, the figures for the “fold change (FC)” value in series [2] and in [9] were 2.5 and 2, respectively. This molecule also registered an AUC(0-t) in series [3] of 18900 ng·h/mL. The AUClast in series [4] stood at 51 µg·h/g. Besides, the results for the Activity result in series [5], in [6] and in series [7] were “Not Active”, 2.12 log10CFU and “Active”, respectively. Further, in [8], the outcome was Active. Moreover, the MRT last in series [10] is 7.28 h. In series [11], the Tmax is 4 h. Besides, the “inhibition (INH)” value on Cytochrome P450 2D6 is recorded as 36.6%.

The values are drawn from ChEMBL document CHEMBL4477209, “Indole-2-carboxamide-based MmpL3 Inhibitors Show Exceptional Antitubercular Activity in an Animal Model of Tuberculosis Infection” (J Med Chem, 2016).
